In test [1] the target is T1, DNA topoisomerase 1 (Homo sapiens, UniProt P11387).
T1 sequence (P11387 whole entry): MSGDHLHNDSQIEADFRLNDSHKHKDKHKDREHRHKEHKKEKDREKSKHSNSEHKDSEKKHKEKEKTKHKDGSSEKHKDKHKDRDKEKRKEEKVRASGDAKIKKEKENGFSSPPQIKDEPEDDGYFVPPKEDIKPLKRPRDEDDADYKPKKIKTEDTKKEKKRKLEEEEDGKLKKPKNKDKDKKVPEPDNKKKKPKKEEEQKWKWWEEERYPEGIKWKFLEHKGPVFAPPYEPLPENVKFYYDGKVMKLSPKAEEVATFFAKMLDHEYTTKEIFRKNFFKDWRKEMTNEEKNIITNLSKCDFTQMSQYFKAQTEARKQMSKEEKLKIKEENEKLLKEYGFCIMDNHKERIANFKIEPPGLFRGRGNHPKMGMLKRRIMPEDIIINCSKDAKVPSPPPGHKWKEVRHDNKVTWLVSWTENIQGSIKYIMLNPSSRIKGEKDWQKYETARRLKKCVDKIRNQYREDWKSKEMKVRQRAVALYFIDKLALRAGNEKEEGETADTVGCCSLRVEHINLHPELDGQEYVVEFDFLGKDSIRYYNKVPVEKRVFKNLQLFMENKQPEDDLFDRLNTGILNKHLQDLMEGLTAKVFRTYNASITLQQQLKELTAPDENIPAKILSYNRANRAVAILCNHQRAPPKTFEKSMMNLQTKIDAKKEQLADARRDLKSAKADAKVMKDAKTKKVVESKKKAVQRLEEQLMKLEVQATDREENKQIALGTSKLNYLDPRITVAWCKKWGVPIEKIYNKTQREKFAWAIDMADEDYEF
The experiment in a line: Inhibition of DNA topoisomerase 1.

Test [2] relates to Enterococcus faecalis. The test can be described thus: Antimicrobial activity against Streptococcus faecalis ATCC 29212 after overnight incubation. Type of test: functional. In a few lines: (§1)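 MIC read after overnight incubation of fatty acid with each organism at 37 °C. Endpoint was the highest dilution preventing growth, compared with an uninoculated chemical-control well. Data come from at least three separate experiments in duplicate.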

In test [3] the target is T2, DNA topoisomerase 1 (Homo sapiens) (UniProt P11387).
T2 sequence (whole entry): T1 sequence (P11387 whole entry)
The test can be described thus: Inhibition of human DNA topoisomerase 1 assessed as inhibition of uncoiling of supercoiled Tetrahymena pHOT1 DNA at 800 uM after 30 mins by agarose gel electrophoresis. The method, boiled down:
(§2)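 Human placental topoisomerase I (1 unit relaxes 0.5 µg DNA in 15 min at 37 °C) was used with 0.25 µg supercoiled pHOT1 plasmid. Fatty acids in DMSO were tested at final 1000, 800, 500, 100 and 10 µM for 30 min at 37 °C. Reactions were stopped with SDS, then proteinase K (final 0.05 mg/mL, 30 min, 37 °C). Products were run on 1% agarose, stained with ethidium bromide, and bands imaged and quantitated.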

Test [4] has as its system Pseudomonas aeruginosa. The experiment in a line: Antimicrobial activity against Pseudomonas aeruginosa ATCC 27853 after overnight incubation. The format is functional. In a few lines: as §1
For test [5], the system named is Staphylococcus aureus. The test can be described thus: Antimicrobial activity against Staphylococcus aureus ATCC 25923 after overnight incubation. The format is functional. In a few lines: as §1
Test [6] concerns Escherichia coli. The test can be described thus: Antimicrobial activity against Escherichia coli ATCC 25922 after overnight incubation. The format is functional. The method, boiled down:
as §1

For test [7], the target named is T1, DNA topoisomerase 1. The experiment in a line: Inhibition of human DNA topoisomerase 1.
Test [8] addresses T2, DNA topoisomerase 1 (Homo sapiens). The experiment in a line: Inhibition of human DNA topoisomerase 1 assessed as inhibition of uncoiling of supercoiled Tetrahymena pHOT1 DNA at […] after 30 mins by agarose gel electrophoresis.
For test [9] the target is unchanged. The test can be described thus: Inhibition of human DNA topoisomerase 1 assessed as inhibition of uncoiling of supercoiled Tetrahymena pHOT1 DNA at > 1000 uM after 30 mins by agarose gel electrophoresis. The method, boiled down: as §2

These results are taken from ChEMBL document CHEMBL1150144, “Total synthesis and biological evaluation of (5Z,9Z)-5,9-hexadecadienoic acid, an inhibitor of human topoisomerase I” (J Nat Prod, 2002).

Structures are written as SMILES. Values after ≈ are worked out from the molar mass of the structure shown. Active and inactive are the calls of the source. The calls are words filed in the database; no cut-off is given here.

For `CCCCCCCC/C=C\CCCCCCCC(=O)O` [OLEIC ACID], in [1], it took 31 µM to reach half-maximal inhibition (IC50).
On to `CCCCCC/C=C\CC/C=C\CCCC(=O)O`, for which the MIC in test [2] came out at 200 µM (≈ 50.5 µg/mL); in test [5], 80 µM (≈ 20.2 µg/mL). For the same compound, in test [3], the inhibition entry was “Active”. Moreover, the result in [4] and in test [6] was inactive.
Turning to `CC(C)CCC/C=C\CC/C=C\CCCC(=O)O`, the MIC is 160 µM (≈ 40.4 µg/mL) in test [2] and 240 µM (≈ 60.6 µg/mL) in test [5].
In turn, `CCCCCCCCCCCCCCCCC/C=C\CC/C=C\CCCC(=O)O` gave an IC50 in test [7] of 0.9 µM.
For `CCCCCCCCCCCCCCCC(=O)O` [PALMITIC ACID], the MIC in test [2], in test [4], in test [5] and in [6] was more than 400 µM throughout. Also, in test [8], the inhibition result is “inactive”.
For the compound `CCCCCCCC/C=C/CCCCCCCC(=O)O` [ELAIDIC ACID], in test [1], the IC50 is more than 1000 µM.
Regarding `CCCCCCC#CCCC#CCCCC(=O)O`, the inhibition entry in [9] was “inactive”.
